# ChEMBL document CHEMBL2021913, “Synthesis and biological evaluation of some novel thiazole substituted benzotriazole derivatives” (2012)
# The source made the active and inactive calls. The rule behind the calls is not given here.
# Legend:
# Format in all cases: functional
# Bacillus subtilis [1] = assay: Antimicrobial activity against Bacillus subtilis 2250 at 35 degC after 18 to 24 hrs by NCCLS method based antimicrobial assay; conditions: for MBC: read-out: MBC99.9
# Pseudomonas aeruginosa [2] = assay: Antimicrobial activity against Pseudomonas aeruginosa 2036 at 35 degC after 18 to 24 hrs by NCCLS method based antimicrobial assay; conditions: for MBC: read-out: MBC99.9
# Aspergillus niger [3] = assay: Antimicrobial activity against Aspergillus niger 545 at 35 degC after 48 hrs by CLSI method based antimicrobial assay; conditions: Aspergillus niger, 545, 48 h; for MFC: read-out: MFC99.9
# Procedure, shortened: (§1)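 Broth microdilution following CLSI guidelines over 256 to 1 µg/mL. MIC90 is the lowest concentration completely inhibiting growth. For MFC, 0.1 mL from each tube spread on agar and CFU counted after 48 h at 35 °C; MFC is lowest concentration killing 99.9% of inoculum. MFC/MIC ratio calculated: […], ≤4 as fungicidal.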
# Candida albicans [4] = assay: Antimicrobial activity against Candida albicans 3471 at 35 degC after 48 hrs by CLSI method based antimicrobial assay; conditions: Candida albicans, 3471, 48 h; for MFC: read-out: MFC99.9; procedure, shortened: as §1
# Aspergillus niger [5] = assay: Ratio of MFC99.9 to MIC90 for Aspergillus niger 545 at 35 degC after 48 hrs by CLSI method based antimicrobial assay; procedure, shortened: as §1
# Candida albicans [6] = assay: Ratio of MFC99.9 to MIC90 for Candida albicans 3471 at 35 degC after 48 hrs by CLSI method based antimicrobial assay; procedure, shortened: as §1
# Staphylococcus aureus [7] = assay: Antimicrobial activity against Staphylococcus aureus 2079 at 128 ug/disc at 35 degC after 24 hrs by agar-well diffusion assay; conditions: for zone of inhibition at 128 µg/disc: Staphylococcus aureus, 2079, 24 h, read-out: DIZ
# Procedure, shortened: (§2)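 Agar-well diffusion: 24 h bacterial cultures adjusted to 0.5 McFarland (1.5 × 10⁸ CFU/mL) and mixed into molten Mueller-Hinton agar before pouring. 6 mm wells punched and each filled with 50 µL of compound stock or control. Plates incubated 35 °C for 24 h. Zone of growth inhibition diameter measured with vernier caliper.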
# Escherichia coli [8] = assay: Antimicrobial activity against Escherichia coli 2109 at 128 ug/disc at 35 degC after 24 hrs by agar-well diffusion assay; conditions: for zone of inhibition at 128 µg/disc: Escherichia coli, 2109, 24 h, read-out: DIZ; procedure, shortened: as §2
# Bacillus subtilis [9] = assay: Antimicrobial activity against Bacillus subtilis 2250 at 128 ug/disc at 35 degC after 24 hrs by agar-well diffusion assay; conditions: for zone of inhibition at 128 µg/disc: Bacillus subtilis, 2250, 24 h, read-out: DIZ; procedure, shortened: as §2
# Pseudomonas aeruginosa [10] = assay: Antimicrobial activity against Pseudomonas aeruginosa 2036 at 128 ug/disc at 35 degC after 24 hrs by agar-well diffusion assay; conditions: for zone of inhibition at 128 µg/disc: Pseudomonas aeruginosa, 2036, 24 h, read-out: DIZ; procedure, shortened: as §2
# Aspergillus niger [11] = assay: Antimicrobial activity against Aspergillus niger 545 at 128 ug/disc at 37 degC after 24 to 72 hrs by agar-well diffusion assay; conditions: read-out: DIZ
# Procedure, shortened: (§3)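 Potato dextrose agar base plates overlaid with seeded agar cooled to 40 °C and inoculated with spores from 10-day cultures, final 1 × 10⁶ spores/mL. Compounds dissolved in DMSO at 128 µg/mL and applied on 6 mm filter-paper discs placed on chilled seeded medium. Nystatin positive control, DMSO negative control. Incubation 24–72 h at 37 °C. Inhibition zone diameter read by vernier caliper.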
# Candida albicans [12] = assay: Antimicrobial activity against Candida albicans 3471 at 128 ug/disc at 37 degC after 24 to 72 hrs by agar-well diffusion assay; conditions: read-out: DIZ; procedure, shortened: as §3
# Staphylococcus aureus [13] = assay: Antimicrobial activity against Staphylococcus aureus 2079 at 35 degC after 18 to 24 hrs by NCCLS method based antimicrobial assay; conditions: for MBC: read-out: MBC99.9
# Escherichia coli [14] = assay: Antimicrobial activity against Escherichia coli 2109 at 35 degC after 18 to 24 hrs by NCCLS method based antimicrobial assay; conditions: for MBC: read-out: MBC99.9
MIC (Bacillus subtilis [1]),MIC (Pseudomonas aeruginosa [2]),MIC (Aspergillus niger [3]) [µg/mL],MIC (Candida albicans [4]) [µg/mL],MIC (Staphylococcus aureus [13]),MIC (Escherichia coli [14]),SMILES,MBC (Bacillus subtilis [1]) [µg/mL],MBC99.9 (Pseudomonas aeruginosa [2]),MFC (Aspergillus niger [3]) [µg/mL],MFC (Candida albicans [4]) [µg/mL],Ratio (Aspergillus niger [5]),Ratio (Candida albicans [6]),diameter of the inhibition zone (DIZ) (Staphylococcus aureus [7]),diameter of the inhibition zone (DIZ) (Escherichia coli [8]),diameter of the inhibition zone (DIZ) (Pseudomonas aeruginosa [10]),zone of inhibition at 128 µg/disc (Aspergillus niger [11]) [mm],zone of inhibition at 128 µg/disc (Candida albicans [12]) [mm],MBC99.9 (Escherichia coli [14]),zone of inhibition at 128 µg/disc (Staphylococcus aureus [7]) [mm],MBC (Staphylococcus aureus [13]) [µg/mL],further results
inactive,32 µg/mL,32,128,32 µg/mL,inactive,O=[N+]([O-])c1ccc(/C(Cn2nnc3ccccc32)=N\Nc2nc(-c3ccc(F)cc3)cs2)cc1,–,–,64,256,2,2,–,inactive,–,17.8,12.2,inactive,26.5,64,MBC99.9 (Bacillus subtilis [1]): inactive; MBC (Pseudomonas aeruginosa [2]): 32 µg/mL; diameter of the inhibition zone (DIZ) (Bacillus subtilis [9]): inactive; zone of inhibition at 128 µg/disc (Pseudomonas aeruginosa [10]): 20.7 mm
128 µg/mL,128 µg/mL,16,16,64 µg/mL,64 µg/mL,Fc1ccc(-c2csc(N/N=C(/Cn3nnc4ccccc43)c3ccc(Cl)cc3)n2)cc1,128,–,32,64,2,4,–,–,–,20.1,21.3,–,24.7,32,MBC (Pseudomonas aeruginosa [2]): 256 µg/mL; zone of inhibition at 128 µg/disc (Escherichia coli [8]): 17.6 mm; zone of inhibition at 128 µg/disc (Bacillus subtilis [9]): 16.9 mm; zone of inhibition at 128 µg/disc (Pseudomonas aeruginosa [10]): 14.3 mm; MBC (Escherichia coli [14]): 128 µg/mL
64 µg/mL,128 µg/mL,16,16,64 µg/mL,128 µg/mL,Fc1ccc(/C(Cn2nnc3ccccc32)=N\Nc2nc(-c3ccc(F)cc3)cs2)cc1,128,–,64,32,4,2,–,–,–,19.1,21.1,–,20.1,128,MBC (Pseudomonas aeruginosa [2]): 256 µg/mL; zone of inhibition at 128 µg/disc (Escherichia coli [8]): 15 mm; zone of inhibition at 128 µg/disc (Pseudomonas aeruginosa [10]): 11.8 mm; MBC (Escherichia coli [14]): 128 µg/mL
128 µg/mL,inactive,32,32,inactive,inactive,O=[N+]([O-])c1ccc(-c2csc(N/N=C(/Cn3nnc4ccccc43)c3ccc(F)cc3)n2)cc1,256,inactive,128,64,4,2,inactive,inactive,inactive,16.2,18.7,inactive,–,–,zone of inhibition at 128 µg/disc (Bacillus subtilis [9]): 14.9 mm; MBC99.9 (Staphylococcus aureus [13]): inactive

# The remaining lines, values behind:
SMILES,MIC (Bacillus subtilis [1]),MIC (Pseudomonas aeruginosa [2]),MIC (Aspergillus niger [3]) [µg/mL],MIC (Candida albicans [4]) [µg/mL],MIC (Staphylococcus aureus [13]),MIC (Escherichia coli [14]),MBC (Bacillus subtilis [1]) [µg/mL],MBC99.9 (Pseudomonas aeruginosa [2]),MFC (Aspergillus niger [3]) [µg/mL],MFC (Candida albicans [4]) [µg/mL],Ratio (Aspergillus niger [5]),Ratio (Candida albicans [6]),diameter of the inhibition zone (DIZ) (Staphylococcus aureus [7]),diameter of the inhibition zone (DIZ) (Escherichia coli [8]),diameter of the inhibition zone (DIZ) (Pseudomonas aeruginosa [10]),zone of inhibition at 128 µg/disc (Aspergillus niger [11]) [mm],zone of inhibition at 128 µg/disc (Candida albicans [12]) [mm],MBC99.9 (Escherichia coli [14]),zone of inhibition at 128 µg/disc (Staphylococcus aureus [7]) [mm],MBC (Staphylococcus aureus [13]) [µg/mL],further results
Clc1ccc(/C(Cn2nnc3ccccc32)=N\Nc2nc(-c3ccc(Br)cc3)cs2)cc1,128 µg/mL,inactive,64,32,inactive,inactive,256,inactive,64,128,1,4,inactive,inactive,inactive,15.2,18,inactive,–,–,zone of inhibition at 128 µg/disc (Bacillus subtilis [9]): 13.8 mm; MBC99.9 (Staphylococcus aureus [13]): inactive
O=[N+]([O-])c1ccc(/C(Cn2nnc3ccccc32)=N\Nc2nc(-c3cc(C(F)(F)F)cc(C(F)(F)F)c3)cs2)cc1,inactive,inactive,32,128,inactive,128 µg/mL,–,inactive,64,256,2,2,inactive,–,inactive,17.9,19,–,–,–,MBC99.9 (Bacillus subtilis [1]): inactive; zone of inhibition at 128 µg/disc (Escherichia coli [8]): 15 mm; diameter of the inhibition zone (DIZ) (Bacillus subtilis [9]): inactive; MBC99.9 (Staphylococcus aureus [13]): inactive; MBC (Escherichia coli [14]): 256 µg/mL
Fc1ccc(/C(Cn2nnc3ccccc32)=N\Nc2nc(-c3cc(C(F)(F)F)cc(C(F)(F)F)c3)cs2)cc1,32 µg/mL,inactive,32,32,128 µg/mL,inactive,64,inactive,128,64,4,2,–,inactive,inactive,17.5,17.4,inactive,19.2,128,zone of inhibition at 128 µg/disc (Bacillus subtilis [9]): 24.1 mm
Fc1ccc(-c2csc(N/N=C(/Cn3nnc4ccccc43)c3ccc(Br)cc3)n2)cc1,inactive,32 µg/mL,32,32,inactive,128 µg/mL,–,–,64,128,2,4,inactive,–,–,17.6,16.8,–,–,–,MBC99.9 (Bacillus subtilis [1]): inactive; MBC (Pseudomonas aeruginosa [2]): 64 µg/mL; zone of inhibition at 128 µg/disc (Escherichia coli [8]): 18.7 mm; diameter of the inhibition zone (DIZ) (Bacillus subtilis [9]): inactive; zone of inhibition at 128 µg/disc (Pseudomonas aeruginosa [10]): 19.8 mm; MBC99.9 (Staphylococcus aureus [13]): inactive; MBC (Escherichia coli [14]): 128 µg/mL
Fc1ccc(-c2csc(N/N=C(/Cn3nnc4ccccc43)c3cc(C(F)(F)F)cc(C(F)(F)F)c3)n2)cc1,inactive,inactive,32,32,32 µg/mL,inactive,–,inactive,64,128,2,4,–,inactive,inactive,16.8,18.4,inactive,24.3,64,MBC99.9 (Bacillus subtilis [1]): inactive; diameter of the inhibition zone (DIZ) (Bacillus subtilis [9]): inactive
